Reference: ChEMBL document CHEMBL2321834 (J Med Chem, 2013)

Key:
[1] = biological target: T1, 11-beta-hydroxysteroid dehydrogenase type 2 (Homo sapiens) (UniProt P80365); test: Inhibition of human recombinant 11beta-HSD2 expressed in HEK293 cell using [1,2,6,7-3H]cortisol as substrate at 2 uM after 10 mins by scintillation counting analysis; assay type: cell-based
T1 sequence (whole entry): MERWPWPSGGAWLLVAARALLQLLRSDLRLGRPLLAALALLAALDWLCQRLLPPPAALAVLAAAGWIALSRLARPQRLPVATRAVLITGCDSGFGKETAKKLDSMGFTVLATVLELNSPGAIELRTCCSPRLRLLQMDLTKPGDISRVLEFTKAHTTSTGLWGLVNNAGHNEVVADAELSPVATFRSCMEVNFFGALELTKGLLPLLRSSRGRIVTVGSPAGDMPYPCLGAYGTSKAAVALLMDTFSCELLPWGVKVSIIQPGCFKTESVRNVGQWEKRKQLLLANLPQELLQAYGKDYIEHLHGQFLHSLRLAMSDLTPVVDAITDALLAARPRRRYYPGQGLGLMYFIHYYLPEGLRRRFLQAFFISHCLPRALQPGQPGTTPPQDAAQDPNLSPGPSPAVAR
Summary of the method: (§1)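 Recombinant human 11β-HSD1 or 11β-HSD2 stably transfected in HEK-293 cells, following a previously described procedure.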

[2] = biological target: T2, 11-beta-hydroxysteroid dehydrogenase 1 (Homo sapiens, UniProt P28845); test: Inhibition of human recombinant 11beta-HSD1 expressed in HEK293 cell using [1,2-3H]Cortisone as substrate at 2 uM after 10 mins by scintillation counting analysis; assay type: cell-based; summary of the method: as §1
Target sequence in this assay (P28845 whole entry, looked up): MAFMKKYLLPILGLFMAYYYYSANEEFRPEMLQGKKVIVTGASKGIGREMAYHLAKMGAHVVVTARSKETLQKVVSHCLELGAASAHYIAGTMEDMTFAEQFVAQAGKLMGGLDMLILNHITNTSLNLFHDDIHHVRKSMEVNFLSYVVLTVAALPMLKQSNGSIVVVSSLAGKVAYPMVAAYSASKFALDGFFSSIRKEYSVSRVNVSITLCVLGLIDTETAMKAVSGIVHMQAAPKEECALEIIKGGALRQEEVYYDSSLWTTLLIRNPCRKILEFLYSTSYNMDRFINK

[3] = biological target: T3, Aldo-keto reductase family 1 member C3 (Homo sapiens) (UniProt P42330); test: Inhibition of human recombinant 17beta-HSD5 expressed in Escherichia coli using [1,2,6,7-3H]A-dione as substrate at 1 uM by scintillation counting analysis
T3 sequence (whole entry): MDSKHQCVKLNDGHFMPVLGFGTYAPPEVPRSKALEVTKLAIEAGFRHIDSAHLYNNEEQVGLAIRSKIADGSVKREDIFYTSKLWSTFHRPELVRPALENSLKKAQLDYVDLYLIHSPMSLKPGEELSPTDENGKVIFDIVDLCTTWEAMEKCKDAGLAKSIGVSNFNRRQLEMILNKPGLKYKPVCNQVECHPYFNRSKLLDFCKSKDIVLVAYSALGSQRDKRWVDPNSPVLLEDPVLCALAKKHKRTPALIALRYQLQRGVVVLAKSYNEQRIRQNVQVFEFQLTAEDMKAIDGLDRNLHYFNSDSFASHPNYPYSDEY

[4] = biological target: T4, 17-beta-hydroxysteroid dehydrogenase type 2 (Homo sapiens, UniProt P37059); test: Inhibition of 17beta-HSD2 in human MDA-MB-231 cells using [3H]E2 as substrate after 6 hrs by HPLC analysis; assay type: cell-based
T4 sequence (P37059 whole entry): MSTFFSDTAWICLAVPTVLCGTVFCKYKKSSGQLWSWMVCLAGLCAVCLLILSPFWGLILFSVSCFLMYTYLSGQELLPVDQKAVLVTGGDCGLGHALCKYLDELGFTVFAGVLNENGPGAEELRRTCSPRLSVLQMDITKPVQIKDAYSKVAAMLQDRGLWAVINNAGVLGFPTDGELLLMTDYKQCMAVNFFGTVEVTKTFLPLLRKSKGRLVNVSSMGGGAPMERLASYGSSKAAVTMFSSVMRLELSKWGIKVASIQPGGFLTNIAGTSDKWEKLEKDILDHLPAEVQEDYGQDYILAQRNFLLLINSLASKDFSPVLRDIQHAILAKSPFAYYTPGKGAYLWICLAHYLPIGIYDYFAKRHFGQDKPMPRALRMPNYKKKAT

[5] = biological target: Estrogen receptor beta (Homo sapiens) (UniProt Q92731); test: Displacement of [3H]E2 from human recombinant ERbeta after 1 hr by scintillation counting analysis relative to E2
Summary of the method: (§2)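 Competitive binding assay against ERα and ERβ, with E2 as internal reference.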

[6] = biological target: T5, Estrogen receptor (Homo sapiens) (UniProt P03372); test: Displacement of [3H]E2 from human recombinant ERalpha after 1 hr by scintillation counting analysis relative to E2; summary of the method: as §2
T5 sequence (whole entry): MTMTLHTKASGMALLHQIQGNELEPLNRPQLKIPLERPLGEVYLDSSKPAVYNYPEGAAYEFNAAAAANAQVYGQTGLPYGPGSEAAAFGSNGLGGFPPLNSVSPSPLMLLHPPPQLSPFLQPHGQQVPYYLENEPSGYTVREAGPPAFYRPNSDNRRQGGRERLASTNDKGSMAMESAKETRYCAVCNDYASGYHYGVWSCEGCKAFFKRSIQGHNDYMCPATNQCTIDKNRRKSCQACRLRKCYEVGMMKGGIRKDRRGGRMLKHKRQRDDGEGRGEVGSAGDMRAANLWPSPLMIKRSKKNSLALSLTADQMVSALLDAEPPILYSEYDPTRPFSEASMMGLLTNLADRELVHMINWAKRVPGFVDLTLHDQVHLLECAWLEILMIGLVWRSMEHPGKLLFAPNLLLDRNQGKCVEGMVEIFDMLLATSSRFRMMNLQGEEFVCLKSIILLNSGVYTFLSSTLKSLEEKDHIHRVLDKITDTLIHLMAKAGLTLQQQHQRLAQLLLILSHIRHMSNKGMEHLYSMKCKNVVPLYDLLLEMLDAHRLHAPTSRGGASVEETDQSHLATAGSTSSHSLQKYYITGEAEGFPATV

[7] = biological target: T2, 11-beta-hydroxysteroid dehydrogenase 1; test: Inhibition of human recombinant 11beta-HSD1 expressed in HEK293 cell using [1,2-3H]Cortisone as substrate after 10 mins by scintillation counting analysis; assay type: cell-based
Target sequence in this assay (P28845 whole entry): as the sequence (P28845 whole entry, looked up) above

Homo sapiens = species on record: Homo sapiens; test: Selectivity ratio of IC50 for 17beta-HSD1 in human placental microsomal fraction to IC50 for 17beta-HSD2 in human placental microsomal fraction; assay type: microsomes; conditions: Microsome

Estrogen receptor beta (Homo sapiens), sequence (Q92731 whole entry): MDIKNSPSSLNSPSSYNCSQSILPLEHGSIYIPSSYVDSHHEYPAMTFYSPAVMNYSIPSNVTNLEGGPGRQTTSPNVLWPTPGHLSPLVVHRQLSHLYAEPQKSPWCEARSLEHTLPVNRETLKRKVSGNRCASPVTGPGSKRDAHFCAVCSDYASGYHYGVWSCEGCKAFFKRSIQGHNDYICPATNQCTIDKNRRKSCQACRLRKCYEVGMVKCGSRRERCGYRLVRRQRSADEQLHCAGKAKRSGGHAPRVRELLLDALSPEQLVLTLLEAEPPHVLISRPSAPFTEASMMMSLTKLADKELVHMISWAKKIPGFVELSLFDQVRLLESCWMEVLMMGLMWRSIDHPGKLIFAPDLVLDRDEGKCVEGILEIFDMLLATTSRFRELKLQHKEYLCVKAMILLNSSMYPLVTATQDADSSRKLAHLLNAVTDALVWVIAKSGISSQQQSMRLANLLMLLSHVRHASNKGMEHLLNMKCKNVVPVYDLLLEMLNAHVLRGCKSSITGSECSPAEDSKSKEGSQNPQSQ

IC50 [7] [nM]	Ratio IC50 (Homo sapiens)	Structure (SMILES)	inhibition [1] [%]	inhibition [2] [%]	inhibition [3] [%]	IC50 [4] [nM]	RBA [5] [%]	RBA [6] [%]
–	–	COc1cccc(N(C)C(=O)c2ccc(-c3cccc(OC)c3F)s2)c1	8	9	26	105	< 0.1	< 0.1
1000	73	COc1cccc(-c2ccc(C(=O)N(C)Cc3cccc(O)c3)s2)c1F	10	68	33	–	–	–
